Measurements from ChEMBL document CHEMBL3526035, “Role of the intestinal peptide transporter PEPT1 in oseltamivir absorption: in vitro and in vivo studies” (Drug Metab Dispos, 2012).

How the values were obtained:
[1] = AUC(0 to 24 hrs) in healthy human at 150 mg, po administered as single dose by HPLC-tandem mass spectrometry under fed conditions; type: ADME, organism-based; parameters: time < 24 hr, dose 150 mg, route oral; conditions: plasma
Method in brief: (§1)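 Open-label crossover in 18 healthy volunteers (9 male, 9 female, mean age 26). Each received marketed oseltamivir 150 mg orally, once fasted from midnight and once after a high-fat, high-calorie breakfast, with a 7-10 day washout. Plasma and urine collected over 0-72 h and analysed by HPLC-MS/MS. AUC and Cmax compared after log transformation.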

[2] = Drug uptake in CHOK1 cells expressing human PEPT1 by HPLC coupled with radiodetection analysis in presence of KH and Hanks' balanced salt solution; type: ADME, cell-based, Cricetulus griseus; conditions: chinese hamster, cho-k1
Method in brief: (§2)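 Accumulation of [14C]oseltamivir or its carboxylate in CHO-PEPT1 versus CHO-K1 cells. Conditions varied: KH buffer (with MES) or Hanks' balanced salt solution, pH 5 or 6 readjusted after substrate addition, 30 s to 15 min at 37°C. Uptake was quenched with ice-cold PBS-BSA, followed by Triton X-100 lysis, scintillation counting, and BCA protein normalization. HPLC-radiodetection checked ester stability.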

[3] = AUC(0 to infinity) in adult fed Sprague-Dawley rat at 30 mg/kg, po administered as solution in bovine milk by HPLC-tandem mass spectrometry; type: ADME, organism-based; parameters: time infinity, dose 30 mg/kg, route oral; conditions: in vivo
Method in brief: (§3)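 Sprague-Dawley males, 7-8 weeks, 243-283 g, jugular-cannulated, 3 days' recovery; fed (chow ad libitum). Single oral dose of 30 mg/kg (free base) at 10 ml/kg; 3 rats/group. Jugular blood taken at 0.25-24 h into K2EDTA with dichlorvos, kept on ice. Plasma analysed by validated LC-MS/MS (0.1-500 μg/l). Noncompartmental analysis; AUC by linear trapezoid, AUC0-∞ extrapolated using λz.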

[4] = AUC(0 to 5 hrs) in juvenile fasted Sprague-Dawley rat at 30 mg/kg, po administered as water solution by HPLC-tandem mass spectrometry; type: ADME, organism-based; parameters: time < 5 hr, dose 30 mg/kg, route oral; conditions: plasma
Method in brief: (§4)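 7-day-old Sprague-Dawley pups (9.7-18.9 g, both sexes), 15 per group. Given 30 mg/kg by oral gavage (10 ml/kg); breast-fed pups stayed with dams, fasted pups were removed 8 h before dosing. Blood taken by cardiac puncture under isoflurane at 0.25, 0.5, 1, 2 and 5 h, n=3 per time point (composite design). Dichlorvos-treated plasma assayed by LC-MS/MS; AUC0-5h by noncompartmental analysis.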

[5] = AUC(0 to 6 hrs) in adult fed Sprague-Dawley rat at 30 mg/kg, po administered as 125 mM aqueous Gly-Sar solution by HPLC-tandem mass spectrometry; type: ADME, organism-based; parameters: time < 6 hr, dose 30 mg/kg, route oral; conditions: plasma; method in brief: as §3
[6] = Drug uptake in CHOK1 cells expressing human PEPT1 incubated for 30s to 15 mins by HPLC coupled with radiodetection analysis; type: ADME, cell-based, Cricetulus griseus; conditions: chinese hamster, cho-k1, 0.25 h; method in brief: as §2
[7] = AUC(0 to 6 hrs) in adult fasted Sprague-Dawley rat at 30 mg/kg, po administered as solution in bovine milk by HPLC-tandem mass spectrometry; type: ADME, organism-based; parameters: time < 6 hr, dose 30 mg/kg, route oral; conditions: in vivo
Method in brief: (§5)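 Adult male Sprague-Dawley rats (243-283 g), jugular-cannulated, fasted from 6 h before dosing through the 6-h study. Given 30 mg/kg orally (free base) at 10 ml/kg, n=3/group. Blood sampled at 0.25-6 h into K2EDTA with dichlorvos esterase inhibitor. Plasma assayed by LC-MS/MS (0.1-500 μg/l). Noncompartmental analysis: linear-trapezoid AUC; infinity extrapolation via log-linear terminal λz.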

[8] = AUC(0 to infinity) in healthy human at 150 mg, po administered as single dose by HPLC-tandem mass spectrometry under fasting conditions; type: ADME, organism-based; parameters: dose 150 mg, route oral, time infinity; conditions: plasma; method in brief: as §1
[9] = AUC(0 to infinity) in adult fasted Sprague-Dawley rat at 30 mg/kg, po administered as 125 mM aqueous Gly-Sar solution by HPLC-tandem mass spectrometry; type: ADME, organism-based; parameters: time infinity, dose 30 mg/kg, route oral; conditions: plasma; method in brief: as §5
[10] = Tmax in adult fasted Sprague-Dawley rat at 30 mg/kg, po administered as water solution by HPLC-tandem mass spectrometry; type: ADME, organism-based; parameters: dose 30 mg/kg, route oral; conditions: in vivo
Method in brief: (§6)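 Male Sprague-Dawley rats (7–8 weeks, 243–283 g) had jugular-vein cannulas and 3 days' recovery. Fasting ran from 6 h predose through the 6 h study. Three rats per vehicle received 30 mg/kg oral (10 ml/kg). Blood was sampled 0.25–6 h into K2EDTA tubes with dichlorvos. Plasma was assayed by HPLC-MS/MS (0.1–500 µg/l). Tmax was read graphically (noncompartmental).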

[11] = Cmax in adult fasted Sprague-Dawley rat at 30 mg/kg, po administered as 125 mM aqueous Gly-Sar solution by HPLC-tandem mass spectrometry; type: ADME, organism-based; parameters: dose 30 mg/kg, route oral; conditions: in vivo
Method in brief: (§7)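 Adult cannulated Sprague-Dawley rats, fasted (from 6 h predose) or fed, dosed orally at 30 mg/kg (10 ml/kg), 3 per group. Serial jugular plasma with dichlorvos stabilisation, measured by LC-MS/MS. Cmax read graphically from the concentration-time profile.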

[12] = Cmax in juvenile fasted Sprague-Dawley rat at 30 mg/kg, po administered as water solution by HPLC-tandem mass spectrometry; type: ADME, organism-based; parameters: dose 30 mg/kg, route oral; conditions: in vivo; method in brief: as §4
[13] = AUC(0 to infinity) in adult fed Sprague-Dawley rat at 30 mg/kg, po administered as water solution by HPLC-tandem mass spectrometry; type: ADME, organism-based; parameters: time infinity, dose 30 mg/kg, route oral; conditions: plasma; method in brief: as §3
[14] = AUC(0 to 5 hrs) in juvenile fasted Sprague-Dawley rat at 30 mg/kg, po administered as solution in bovine milk by HPLC-tandem mass spectrometry; type: ADME, organism-based; parameters: time < 5 hr, dose 30 mg/kg, route oral; conditions: in vivo; method in brief: as §4
[15] = AUC(0 to 24 hrs) in adult fed Sprague-Dawley rat at 30 mg/kg, po administered as 125 mM aqueous Gly-Sar solution by HPLC-tandem mass spectrometry; type: ADME, organism-based; parameters: time < 24 hr, dose 30 mg/kg, route oral; conditions: plasma; method in brief: as §3
[16] = Terminal half life in healthy human at 150 mg, po administered as single dose by HPLC-tandem mass spectrometry under fasting conditions; type: ADME, organism-based; conditions: in vivo, read-out: beta t1/2 (converted)
Method in brief: (§8)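 Open-label crossover food-effect study in 18 healthy volunteers (9 male, 9 female, mean age 26). Each received a single 150 mg oral dose of the marketed formulation, once fasting from midnight and once after a high-fat, high-calorie breakfast, separated by a 7–10 day washout. Plasma and urine were collected over 0–72 h and assayed by HPLC-MS/MS for oseltamivir and carboxylate.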

[17] = Tmax in adult fasted Sprague-Dawley rat at 30 mg/kg, po administered as 125 mM aqueous Gly-Sar solution by HPLC-tandem mass spectrometry; type: ADME, organism-based; parameters: dose 30 mg/kg, route oral; conditions: in vivo; method in brief: as §6
[18] = Drug uptake in CHOK1 cells by HPLC coupled with radiodetection analysis in presence of KH and Hanks' balanced salt solution; type: ADME, cell-based, Cricetulus griseus; conditions: chinese hamster, cho-k1
[19] = Tmax in juvenile fasted Sprague-Dawley rat at 30 mg/kg, po administered as 125 mM aqueous Gly-Sar solution by HPLC-tandem mass spectrometry; type: ADME, organism-based; parameters: dose 30 mg/kg, route oral; conditions: in vivo
Method in brief: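 Seven-day-old Sprague-Dawley pups, males and females, 15 per group, were gavaged with 30 mg/kg (10 ml/kg). Breast-fed pups stayed with their dams; fasted pups were removed from 8 h predose through 5 h. Cardiac blood was drawn under isoflurane at 0.25, 0.5, 1, 2 and 5 h (composite, n=3/time point), with dichlorvos added. Plasma was analyzed by HPLC-MS/MS and Tmax read graphically.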

[20] = Cmax in adult fed Sprague-Dawley rat at 30 mg/kg, po administered as water solution by HPLC-tandem mass spectrometry; type: ADME, organism-based; parameters: dose 30 mg/kg, route oral; conditions: in vivo; method in brief: as §7
[21] = Terminal half life in healthy human at 150 mg, po administered as single dose by HPLC-tandem mass spectrometry under fed conditions; type: ADME, organism-based; conditions: in vivo, read-out: beta t1/2 (converted); method in brief: as §8
[22] = Renal clearance in healthy human at 150 mg, po administered as single dose by HPLC-tandem mass spectrometry under fasting conditions; type: ADME, organism-based, Kidney; conditions: in vivo; method in brief: as §8

Compound | AUC(0-t) at 24 h [1] [ng·h/mL] | Drug uptake [2] | AUC(0-inf) [3] [ng·h/mL] | AUC(0-t) at 5 h [4] [ng·h/mL] | AUC(0-t) at 6 h [5] [ng·h/mL] | Drug uptake [6] | AUC(0-t) at 6 h [7] [ng·h/mL] | AUC(0-inf) [8] [ng·h/mL] | AUC(0-inf) [9] [ng·h/mL] | Tmax [10] [h] | Cmax [11] [ng/mL] | Cmax [12] [ng/mL] | AUC(0-inf) [13] [ng·h/mL] | AUC(0-t) at 5 h [14] [ng·h/mL] | AUC(0-t) at 24 h [15] [ng·h/mL] | half-life [16] [h] | Tmax [17] [h] | Drug uptake [18] | Tmax [19] [h] | Cmax [20] [ng/mL] | further results
CCOC(=O)C1=C[C@@H](OC(CC)CC)[C@H](NC(C)=O)[C@@H](N)C1 [OSELTAMIVIR] | 280 | Active | 2810 | 29500 | 2280 | Active | 3010 | 244 | 3810 | 0.83 | 2070 | 10500 | 2510 | 26900 | 2830 | 1.61 | 0.25 | Active | 0.5 | 1270 | half-life [21]: 2.15 h; CL renal [22]: 340 mL/min
CCC(CC)O[C@@H]1C=C(C(=O)O)C[C@H](N)[C@H]1NC(C)=O [OSELTAMIVIR CARBOXYLATE] | 5060 | Active | 6340 | 12100 | 2960 | Active | 5810 | 6220 | 8860 | 1.08 | 2560 | 3100 | 5290 | 9260 | 4860 | 6.87 | 1.17 | Active | 2 | 1110 | half-life [21]: 8.2 h; CL renal [22]: 223 mL/min
